Laboratory results: ChEMBL document CHEMBL1914308, “N-fused imidazoles as novel anticancer agents that inhibit catalytic activity of topoisomerase IIα and induce apoptosis in G1/S phase” (J Med Chem, 2011)
The source made the active and inactive calls. The calls are words filed in the database; no cut-off is given here.

Tests used:
[1] = biological target: T1, DNA topoisomerase 2-alpha (Homo sapiens, UniProt P11388); assay: Inhibition of human topoisomerase 2 alpha-mediated decatenation of kDNA at 100 uM by agarose gel electrophoresis
T1 sequence (P11388 whole entry): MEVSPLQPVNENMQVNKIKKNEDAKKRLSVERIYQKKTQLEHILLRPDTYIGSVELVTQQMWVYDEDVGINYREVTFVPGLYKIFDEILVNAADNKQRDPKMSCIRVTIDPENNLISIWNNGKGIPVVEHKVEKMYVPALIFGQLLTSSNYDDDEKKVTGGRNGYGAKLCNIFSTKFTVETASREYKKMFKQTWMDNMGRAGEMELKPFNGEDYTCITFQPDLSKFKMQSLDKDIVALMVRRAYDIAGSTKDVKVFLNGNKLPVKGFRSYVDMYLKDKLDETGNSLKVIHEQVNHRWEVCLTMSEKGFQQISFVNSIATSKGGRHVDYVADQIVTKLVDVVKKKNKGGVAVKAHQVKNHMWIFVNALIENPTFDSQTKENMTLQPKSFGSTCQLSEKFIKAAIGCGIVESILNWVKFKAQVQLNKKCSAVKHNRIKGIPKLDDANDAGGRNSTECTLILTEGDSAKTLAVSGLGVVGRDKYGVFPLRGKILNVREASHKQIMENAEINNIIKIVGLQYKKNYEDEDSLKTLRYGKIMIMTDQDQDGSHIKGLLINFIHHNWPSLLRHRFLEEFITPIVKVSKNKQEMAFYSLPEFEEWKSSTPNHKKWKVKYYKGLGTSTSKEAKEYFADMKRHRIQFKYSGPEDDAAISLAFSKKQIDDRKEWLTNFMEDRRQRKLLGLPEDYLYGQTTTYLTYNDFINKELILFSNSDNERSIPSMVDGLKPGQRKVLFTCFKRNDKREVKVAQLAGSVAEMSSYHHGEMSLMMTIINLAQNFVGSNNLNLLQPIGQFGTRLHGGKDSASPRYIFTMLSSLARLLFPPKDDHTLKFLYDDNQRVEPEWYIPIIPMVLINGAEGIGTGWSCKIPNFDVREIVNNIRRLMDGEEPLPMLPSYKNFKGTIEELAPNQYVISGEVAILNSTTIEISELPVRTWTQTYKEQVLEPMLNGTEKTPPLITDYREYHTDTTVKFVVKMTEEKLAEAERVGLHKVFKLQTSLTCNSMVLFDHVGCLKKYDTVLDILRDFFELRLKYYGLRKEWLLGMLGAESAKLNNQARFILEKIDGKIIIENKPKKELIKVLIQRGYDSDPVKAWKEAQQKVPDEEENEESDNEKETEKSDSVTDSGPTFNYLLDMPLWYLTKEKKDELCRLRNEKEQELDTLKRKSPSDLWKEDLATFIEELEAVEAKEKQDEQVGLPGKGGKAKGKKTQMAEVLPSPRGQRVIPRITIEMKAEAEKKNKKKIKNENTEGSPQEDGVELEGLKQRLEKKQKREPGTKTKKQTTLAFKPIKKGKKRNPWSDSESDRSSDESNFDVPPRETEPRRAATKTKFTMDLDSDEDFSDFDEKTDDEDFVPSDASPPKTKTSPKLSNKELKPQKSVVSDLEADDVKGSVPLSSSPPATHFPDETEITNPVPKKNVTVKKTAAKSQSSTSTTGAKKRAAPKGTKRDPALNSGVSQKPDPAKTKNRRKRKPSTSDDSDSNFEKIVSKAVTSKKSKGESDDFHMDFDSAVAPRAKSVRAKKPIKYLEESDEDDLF
Procedure, shortened: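 150 ng kDNA with 2–4 units purified human topo II and 100 μM compound in DMSO, buffer 0.5 M Tris-HCl pH 8, NaCl, MgCl2, DTT, BSA with ATP (stock buffer concentrations), 20 μL, 37 °C 30 min. Stopped with SDS, proteinase K 37 °C 15 min; 1% agarose in TAE with 0.5 μg/mL EtBr; bands quantified by densitometry; etoposide 100 μM as reference.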

[2] = Anticlonogenic activity against african green monkey Vero after 48 hrs by crystal violet staining; format: ADME, cell-based; settings: chlorocebus sabaeus, Vero cells; read-out: LC50
Procedure, shortened: (§1)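 HEK 293 and Vero cells were grown in DMEM with 10% FBS and 1% penicillin/streptomycin at 37 °C in 5% CO₂. At 60–70% confluence they were exposed for 48 h to a range of concentrations, diluted in DMEM from 100 mM DMSO stocks. Colony survival is expressed as %. Values are mean ± SD of three independent experiments; LC₅₀ is the concentration killing half the cells.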

HEK293 [3] = assay: Cytotoxicity against human HEK293 cells assessed as cell survival after 48 hrs by MTT assay; format: functional; settings: HEK293, 48 h, read-out: LC50 (the source's name)
Procedure, shortened: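 HEK 293 cells were cultured in DMEM with 10% FBS and antibiotics at 37 °C in 5% CO₂. At 60–70% confluence they were treated for 48 h with various concentrations, diluted in DMEM from 100 mM DMSO stocks. Survival was read by MTT. LC₅₀ is the concentration killing 50% of cells. Data are mean ± SD of three independent experiments.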

Vero = assay: Anticlonogenic activity against african green monkey Vero cells assessed as inhibition of colony formation of cells at 20 to 100 uM after 48 hrs by crystal violet staining; format: cell-based; settings: chlorocebus sabaeus
Procedure, shortened: (§2)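 Clonogenic survival in HEK 293 and Vero cells, 48 h exposure at graded concentrations; % survival plotted; mean ± SD of three independent experiments. Cells grown in DMEM with 10% FBS and 1% antibiotic at 37 °C, 5% CO2; compound diluted from 100 mM DMSO stock into DMEM, added at 60–70% confluence.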

[4] = biological target: T1, DNA topoisomerase 2-alpha; assay: Inhibition of human topoisomerase 2 alpha-mediated relaxation of pRYG plasmid DNA at 100 uM by agarose gel electrophoresis
Procedure, shortened: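 250 ng supercoiled pRYG plasmid, 2–4 units hTopoIIα, 100 μM compound, ATP-containing Tris pH 8 buffer, 20 μL, 37 °C 30 min; SDS/proteinase K stop; 1% agarose in TAE without EtBr, post-stained 0.5 μg/mL EtBr; products quantified densitometrically.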

HEK293 [5] = assay: Anticlonogenic activity against human HEK293 cells after 48 hrs by crystal violet staining; format: functional; settings: HEK293, 48 h, read-out: LC50 (the source's name); procedure, shortened: as §1
[6] = biological target: T1, DNA topoisomerase 2-alpha; assay: Inhibition of etoposide poisoning activity against human recombinant DNA topoisomerase 2alpha assessed as enhancement of in relaxation of supercoiled plasmid pBR322 DNA at 100 uM after 30 mins by agarose gel electrophoresis
[7] = Cytotoxicity activity against african green monkey Vero assessed as cell survival at 100 uM after 48 hrs by MTT assay; format: cell-based; settings: chlorocebus sabaeus, Vero cells; read-out: Activity
Procedure, shortened: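 MTT survival of HEK 293 and Vero cells after 48 h with compound at graded concentrations. DMEM, 10% FBS, 37 °C, 5% CO2; dilutions in DMEM from 100 mM DMSO stock, added at 60–70% confluence. Mean ± SD of three independent experiments.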

[8] = biological target: T1, DNA topoisomerase 2-alpha; assay: Inhibition of etoposide poisoning activity against human recombinant DNA topoisomerase 2alpha assessed as enhancement of in relaxation of supercoiled plasmid pBR322 DNA at 200 uM after 30 mins by agarose gel electrophoresis
[9] = biological target: T1, DNA topoisomerase 2-alpha; assay: Inhibition of human topoisomerase 2 alpha-mediated unwinding of supercoiled DNA assessed as DNA intercalation at 100 uM by agarose gel electrophoresis
Procedure, shortened: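 250 ng negatively supercoiled E. coli plasmid incubated 20 min at 37 °C with 1 μg/mL ethidium bromide (intercalator control), 100 μM etoposide or test compound; run on 1% agarose in TAE without EtBr, then post-stained with 0.5 μg/mL EtBr; mobility retardation scored.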

HEK293 [10] = assay: Anticlonogenic activity against human HEK293 cells assessed as inhibition of colony formation of cells at 20 to 100 uM after 48 hrs by crystal violet staining; format: functional, cell-based; procedure, shortened: as §2
HEK293 [11] = assay: Cytotoxicity against human HEK293 cells assessed as cell survival at 30 uM after 48 hrs by MTT assay; format: functional; settings: HEK293, 48 h, read-out: Activity
[12] = biological target: T1, DNA topoisomerase 2-alpha; settings: HEK293, 100 uM
[13] = biological target: T1, DNA topoisomerase 2-alpha; settings: HEK293, 100 uM; remark: listed apart in the source

## CC(C)(C)Nc1nc2ncccn2c1-c1ccc(C#N)cc1
[1]
  inhibition: inactive

## CC(C)(C)Nc1c(-c2ccccc2Cl)nc2cnccn12
[1]
  inhibition: Active

## CC(C)(C)Nc1c(-c2ccc(Cl)cc2)nc2cnccn12
[2]
  CC50 at 48 h: 25 µM
HEK293 [3]
  CC50: 10 µM
Vero
  inhibition (INH): Dose-dependent effect
[4]
  inhibition: Active
HEK293 [5]
  CC50: 20 µM
[6]
  inhibition: inactive
[7]
  viability at 48 h, 100 µM: < 50%
[8]
  inhibition: inactive
[9]
  inhibition: inactive
[1]
  inhibition: Active
HEK293 [10]
  inhibition: Dose-dependent effect

## CC(C)(C)Nc1c(-c2ccc(F)cc2)nc2ccc(Cl)cn12
[1]
  inhibition: Active

## CC(C)(C)Nc1c(-c2ccccc2)nc2cnccn12
[1]
  inhibition: inactive

## CC(C)(C)Nc1c(-c2ccc(Cl)cc2)nc2ccccn12
[1]
  inhibition: inactive

## CC(C)(C)Nc1cnc2ccccn12
[1]
  inhibition: inactive

## CC(C)(C)Nc1c(-c2ccc(C(=O)O)cc2)nc2cnccn12
[1]
  inhibition: inactive

## COc1cccc(-c2nc3cnccn3c2NC(C)(C)C)c1
[1]
  inhibition: inactive

## N#Cc1ccc(-c2nc3ccc(Br)cn3c2N)cc1
[1]
  inhibition: Active

## CC(C)(C)Nc1c(-c2ccc(Cl)cc2)nc2[nH]c3ccccc3n12
[1]
  inhibition: Active

## CC(C)(C)Nc1c(-c2ccc[nH]2)nc2ccccn12
[1]
  inhibition: inactive

## CCCc1nc2ccccn2c1NC(C)(C)C
[1]
  inhibition: inactive

## Nc1c(-c2ccc(Cl)cc2)nc2cnccn12
[2]
  CC50 at 48 h: 28 µM
HEK293 [3]
  CC50: 17 µM
Vero
  inhibition (INH): Dose-dependent effect
[4]
  inhibition: Active
HEK293 [5]
  CC50: 16 µM
[6]
  inhibition: inactive
[7]
  viability at 48 h, 100 µM: < 50%
[8]
  inhibition: inactive
[9]
  inhibition: inactive
[1]
  inhibition: Active
HEK293 [10]
  inhibition: Dose-dependent effect

## Cc1ccn2c(NC(C)(C)C)c(-c3ccc(Cl)cc3)nc2c1
[1]
  inhibition: inactive

## O=c1[nH]cc(F)c(=O)[nH]1 [FLUOROURACIL]
HEK293 [11]
  viability at 30 µM: 50%

## CCOC(=O)c1cnn2c(N)c(-c3ccc(Cl)cc3)[nH]c12
[2]
  CC50 at 48 h: 62 µM
HEK293 [3]
  CC50: 25 µM
Vero
  inhibition (INH): Dose-dependent effect
[4]
  inhibition: Active
HEK293 [5]
  CC50: 25 µM
[6]
  inhibition: inactive
[7]
  viability at 48 h, 100 µM: < 50%
[8]
  inhibition: inactive
[9]
  inhibition: inactive
[1]
  inhibition: Active
HEK293 [10]
  inhibition: Dose-dependent effect

## CC(C)(C)Nc1c(-c2ccc(Cl)cc2)nc2ncccn12
[1]
  inhibition: Active

## CC(C)(C)Nc1c(-c2ccccn2)nc2ccccn12
[4]
  inhibition: Active
[1]
  inhibition: Active

## CCOC(=O)c1cnn2c(NC3CCCCC3)c(-c3ccc(Cl)cc3)[nH]c12
[1]
  inhibition: Active

## Nc1c(-c2ccccn2)nc2ccc(Cl)cn12
[1]
  inhibition: inactive

## CCOC(=O)c1cnn2c(NC(C)(C)C)c(-c3ccc(Cl)cc3)[nH]c12
[2]
  CC50 at 48 h: 22 µM
HEK293 [3]
  CC50: 15 µM
Vero
  inhibition (INH): Dose-dependent effect
[4]
  inhibition: Active
HEK293 [5]
  CC50: 15 µM
[6]
  inhibition: inactive
[7]
  viability at 48 h, 100 µM: < 50%
[8]
  inhibition: inactive
[9]
  inhibition: inactive
[1]
  inhibition: Active
HEK293 [10]
  inhibition: Dose-dependent effect

## COc1ccc(-c2nc3cnccn3c2N)cc1
[4]
  inhibition: Active
[1]
  inhibition: Active

## CC(C)(C)Nc1c(-c2cccc3ccccc23)nc2ccccn12
[1]
  inhibition: Active

## COc1cc([C@@H]2c3cc4c(cc3[C@@H](O[C@@H]3O[C@@H]5CO[C@@H](C)O[C@H]5[C@H](O)[C@H]3O)[C@H]3COC(=O)[C@H]23)OCO4)cc(OC)c1O [ETOPOSIDE]
HEK293 [3]
  CC50: 90 µM
[12]
  inhibition: inactive
[6]
  inhibition: Active
[8]
  inhibition: inactive
[9]
  inhibition: inactive
[13]
  inhibition: Active

## Nc1c(-c2ccc(Cl)cc2)nc2ccccn12
[4]
  inhibition: Active
[1]
  inhibition: Active

## CC(C)(C)Nc1c(-c2ccc(Cl)cc2)nc2ccc(Cl)cn12
[4]
  inhibition: Active
[1]
  inhibition: Active

## Clc1ccc(-c2nc3cnccn3c2NC2CCCCC2)cc1
[1]
  inhibition: inactive

## CC(C)(C)Nc1cnc2cnccn12
[1]
  inhibition: inactive

## CN(C)c1ccc(-c2nc3ccccn3c2NC(C)(C)C)cc1
[1]
  inhibition: Active
